Assay results gathered from unrelated publications.
Each line is one published result; the experiments were not run side by side.
PIK3CA: Phosphatidylinositol 4,5-bisphosphate 3-kinase catalytic subunit alpha isoform (PIK3CA, Homo sapiens, UniProt P42336)
KDR: Vascular endothelial growth factor receptor 2 (KDR, Homo sapiens, UniProt P35968)
PIK3CB: Phosphatidylinositol 4,5-bisphosphate 3-kinase catalytic subunit beta isoform (PIK3CB, Homo sapiens, UniProt P42338)

Cc1nc2c(F)cc(-c3ccnc(Nc4ccc5c(=O)cc(N6CCOCC6)oc5c4)n3)cc2n1C(C)C — IC50 (PIK3CA; enzyme activity; inhibitor; radiometric): 2130 nM
CNC(=O)[C@H](Cc1c[nH]c2ccccc12)NC(=O)[C@@H](CC(=O)NO)CC(C)C — IC50 (Macrophage metalloelastase (MMP12, Homo sapiens, UniProt P39900); enzyme activity; inhibitor): 0.328 nM
CN(C)C(=O)c1cc2cnc(Nc3ccc4c(=O)cc(N5CCNCC5)oc4c3)nc2n1C1CCCC1 — IC50 (PIK3CA; enzyme activity; inhibitor; radiometric): > 10000 nM
O=C(O)CC[C@H](NC(=O)N[C@@H](CCCCNC(=O)[C@H](Cc1ccc2ccccc2c1)NC(=O)[C@H]1CC[C@H](CNC(=O)CN2CCN(CC(=O)O)CCN(CC(=O)O)CCN(CC(=O)O)CC2)CC1)C(=O)O)C(=O)O — IC50 (Glutamate carboxypeptidase 2 (FOLH1, Homo sapiens, UniProt Q04609); ligand displacement in cells; radioligand): 7.8 nM
O=[N+]([O-])c1cc(I)c(O)c(C=NNc2ccc(Br)cc2)c1 — IC50 (KDR; enzyme activity; inhibitor; ATP luminescence): 6520 nM
CC1=C(/C=C/C(C)=C/C=C/C(C)=C/C=C/C=C(C)/C=C/C=C(C)/C=C/C2=C(C)CCCC2(C)C)C(C)(C)CCC1 — IC50 (KDR; enzyme activity; inhibitor; TR-FRET): > 40000 nM
O=C1Nc2ccccc2C1=Nc1cccc(Cl)c1 — IC50 (PIK3CB; enzyme activity; inhibitor; ADP detection): 511 nM
O=[N+]([O-])c1cc(I)c(O)c(C=NNc2ccc(C(F)(F)F)cc2)c1 — IC50 (KDR; enzyme activity; inhibitor; ATP luminescence): 4440 nM
O=C1C(=Nc2ccccc2I)c2ccccc2N1Cc1ccc(Br)cc1 — IC50 (PIK3CB; enzyme activity; inhibitor; ADP detection): 435 nM
CN(C)C(=O)c1cc2cnc(Nc3cncc(-c4cccc5c(=O)cc(N6CCOCC6)oc45)c3)nc2n1C1CCCC1 — IC50 (PIK3CA; enzyme activity; inhibitor; radiometric): > 10000 nM
O=[N+]([O-])c1cc(Br)c(O)c(C=NNc2ccccc2)c1 — IC50 (KDR; enzyme activity; inhibitor; ATP luminescence): 5400 nM
O=C1C(=Nc2ccccc2Br)c2ccccc2N1Cc1ccccc1 — IC50 (PIK3CB; enzyme activity; inhibitor; ADP detection): 16.6 nM
Cc1c(N2CCOCC2)oc2c(-c3ccc(Nc4ncc5cc(C(=O)N(C)C)n(C6CCCC6)c5n4)cc3F)cccc2c1=O — IC50 (PIK3CA; enzyme activity; inhibitor; radiometric): > 10000 nM
CCc1ccc(N=C2C(=O)Nc3ccccc32)cc1 — IC50 (PIK3CB; enzyme activity; inhibitor; ADP detection): 270 nM
CN(C)C(=O)c1cc2cnc(Nc3cc(C(=O)O)cc(-c4ccc5c(=O)cc(N6CCOCC6)oc5c4)c3)nc2n1C1CCCC1 — IC50 (PIK3CA; enzyme activity; inhibitor; radiometric): 111 nM
CCc1ccc(N=C2C(=O)N(Cc3ccccc3)c3ccccc32)cc1 — IC50 (PIK3CB; enzyme activity; inhibitor; ADP detection): 22.1 nM
CN(C)C(=O)c1cc2cnc(Nc3ccc(-c4ccc5c(=O)cc(N6CCNCC6)oc5c4)cc3)nc2n1C1CCCC1 — IC50 (PIK3CA; enzyme activity; inhibitor; radiometric): > 10000 nM
Cc1cccc(N=C2C(=O)Nc3ccccc32)c1 — IC50 (PIK3CB; enzyme activity; inhibitor; ADP detection): 134 nM
CN(C)C(=O)c1cc2cnc(Nc3ccc(-c4ccc5c(=O)cc(N6CCOCC6)oc5c4)cc3)nc2n1C1CCCC1 — IC50 (PIK3CA; enzyme activity; inhibitor; radiometric): 5780 nM
COc1ccc(Nc2nc(Nc3ccc4ncccc4c3)nc(N3CCOCC3)n2)cc1 — IC50 (PIK3CA; enzyme activity; inhibitor; ADP detection): 1290 nM
O=[N+]([O-])c1ccc(O)c(C=NNc2ccc(Br)cc2)c1 — IC50 (KDR; enzyme activity; inhibitor; ATP luminescence): 12600 nM
O=C1C(=Nc2ccc(Cl)cc2Br)c2ccccc2N1Cc1ccc(Br)cc1 — IC50 (PIK3CB; enzyme activity; inhibitor; ADP detection): 34.4 nM
O=[N+]([O-])c1cc(Br)c(O)c(C=NNc2ccc(C(F)(F)F)cc2)c1 — IC50 (KDR; enzyme activity; inhibitor; ATP luminescence): 8950 nM
COc1cc(N=C2C(=O)N(Cc3ccccc3)c3ccccc32)cc(OC)c1 — IC50 (PIK3CA; enzyme activity; inhibitor; ADP detection): 7.31 nM
O=[N+]([O-])c1cc(I)c(O)c(C=NNc2ccccc2)c1 — IC50 (KDR; enzyme activity; inhibitor; ATP luminescence): 4970 nM
CN(C)C(=O)c1cc2cnc(Nc3cc(C(F)(F)F)c(-c4ccc5c(=O)cc(N6CCOCC6)oc5c4)cn3)nc2n1C1CCCC1 — IC50 (PIK3CA; enzyme activity; inhibitor; radiometric): > 10000 nM
O=C(O)[C@H]1O[C@@H](Oc2cc3oc(-c4ccc(O)cc4)cc(=O)c3c(O)c2O)[C@H](O)[C@@H](O)[C@@H]1O — IC50 (KDR; enzyme activity; inhibitor; TR-FRET): 8350 nM
